Key:
[1] = system: Mus musculus; assay: Antiinflammatory activity in BALB/c mouse assessed as inhibition of carrageenan-induced paw edema at 200 mg/kg, po after 360 mins; assay type: functional; conditions: 6 h
In short: (§1)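 Oral dosing in 0.5% CMC/water suspension, vehicle for controls. 1 h later, carrageenan (0.5 mg/25 µl saline) injected subplantar into right hind paw, 25 µl saline into left. Right–left footpad thickness measured by dial callipers every 90 min for 6 h. % inhibition = [(n − n′)/n]×100 versus control. Groups of 3 (100 mg/kg screen) or 4–5 mice.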

[2] = system: Mus musculus; assay: Analgesic activity in BALB/c mouse assessed as decrease in acetic acid-induced writhing at 100 mg/kg, po administered 1 hr prior to acetic acid challenge by Koster's test; assay type: functional
In short: (§2)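 Test samples suspended in distilled water/0.5% CMC given orally; vehicle to controls. 1 h later, 3% (w/v) acetic acid i.p. (0.1 ml/10 g). Starting 5 min after injection, writhings counted for 10 min. Result expressed as % change from writhing controls. Groups of 4 mice (preliminary 100 mg/kg) or 4–5 mice (50/200 mg/kg). Two-tailed Student's t test.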

[3] = system: Mus musculus; assay: Analgesic activity in BALB/c mouse assessed as decrease in acetic acid-induced writhing at 50 mg/kg, po administered 1 hr prior to acetic acid challenge by Koster's test; assay type: functional; in short: as §2
[4] = system: Mus musculus; assay: Analgesic activity in BALB/c mouse assessed as decrease in acetic acid-induced writhing at 200 mg/kg, po administered 1 hr prior to acetic acid challenge by Koster's test; assay type: functional; in short: as §2
[5] = system: Mus musculus; assay: Gastrointestinal toxicity in BALB/c mouse assessed as acute ulcerogenic risk at 200 mg/kg, po; assay type: organism-based; set-up: dose 200 mg/kg, route oral; conditions: in vivo
In short: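 Mice, fasted overnight with free water, received 200 mg/kg orally as a suspension in distilled water with 0.5% carboxymethyl cellulose, in groups of 4–5. They were first used in the acetic acid writhing test. Eight hours after that test they were killed under deep ether anaesthesia, and their stomachs were removed and scored for ulcers. Acetylsalicylic acid 200 mg/kg was the reference.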

[6] = system: Mus musculus; assay: Antioxidant activity in BALB/c mouse assessed as TBARS level per gram of wet weight of tissue at 200 mg/kg, po; assay type: functional; set-up: unit: nmol/g
In short: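 Mice dosed orally at 200 mg/kg were killed under ether 8 h after the writhing test and stomachs removed. Tissue extract supernatant obtained by centrifugation (1000×g 10 min, then 2000×g 30 min, 4 °C). Heated with TBA in boiling water for 60 min, TCA added, absorbance read at 532 nm against blank tissue. Calibrated with 1,1,3,3-tetraethoxypropane; reported as nmol TBARS/g wet tissue.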

[7] = system: Mus musculus; assay: Acute toxicity in BALB/c mouse assessed as diarrhea and depression at 50 to 200 mg/kg, po after 72 hrs; assay type: organism-based; set-up: dose 50-200 mg/kg, route oral; conditions: in vivo
[8] = system: Mus musculus; assay: Antiinflammatory activity in BALB/c mouse assessed as inhibition of carrageenan-induced paw edema at 200 mg/kg, po after 270 mins; conditions: 4.5 h
[9] = system: Mus musculus; assay: Antiinflammatory activity in BALB/c mouse assessed as inhibition of carrageenan-induced paw edema at 200 mg/kg, po after 90 mins; assay type: functional; conditions: 1.5 h; in short: as §1
[10] = system: Mus musculus; assay: Antiinflammatory activity in BALB/c mouse assessed as inhibition of carrageenan-induced paw edema at 200 mg/kg, po after 270 mins; assay type: functional; conditions: 4.5 h; in short: as §1
[11] = system: Mus musculus; assay: Antiinflammatory activity in BALB/c mouse assessed as inhibition of carrageenan-induced paw edema at 100 mg/kg, po after 180 mins; conditions: 3 h
[12] = system: Mus musculus; assay: Antiinflammatory activity in BALB/c mouse assessed as inhibition of carrageenan-induced paw edema at 100 mg/kg, po after 180 mins; assay type: functional; conditions: 3 h; in short: as §1
[13] = system: Mus musculus; assay: Antiinflammatory activity in BALB/c mouse assessed as inhibition of carrageenan-induced paw edema at 50 mg/kg, po after 90 mins; assay type: functional; conditions: 1.5 h; in short: as §1
[14] = system: Mus musculus; assay: Antiinflammatory activity in BALB/c mouse assessed as inhibition of carrageenan-induced paw edema at 50 mg/kg, po after 360 mins; assay type: functional; conditions: 6 h; in short: as §1
[15] = system: Mus musculus; assay: Antiinflammatory activity in BALB/c mouse assessed as inhibition of carrageenan-induced paw edema at 100 mg/kg, po after 90 mins; assay type: functional; conditions: 1.5 h; in short: as §1
[16] = system: Mus musculus; assay: Antiinflammatory activity in BALB/c mouse assessed as inhibition of carrageenan-induced paw edema at 100 mg/kg, po after 270 mins; assay type: functional; conditions: 4.5 h; in short: as §1
[17] = system: Mus musculus; assay: Antiinflammatory activity in BALB/c mouse assessed as inhibition of carrageenan-induced paw edema at 100 mg/kg, po after 360 mins; assay type: functional; conditions: 6 h; in short: as §1

SMILES | inhibition in vivo at 200 mg/kg [1] [%] | inhibition in vivo at 100 mg/kg [2] [%] | inhibition in vivo at 50 mg/kg [3] [%] | inhibition in vivo at 200 mg/kg [4] [%] | Activity [5] | Activity [6] [nmol] | Activity [7] | inhibition in vivo at 200 mg/kg [8] [%] | inhibition in vivo at 200 mg/kg [9] [%] | inhibition in vivo at 200 mg/kg [10] [%] | inhibition in vivo at 100 mg/kg [11] [%] | inhibition in vivo at 100 mg/kg [12] [%] | inhibition in vivo at 50 mg/kg [13] [%] | inhibition in vivo at 50 mg/kg [14] [%] | inhibition in vivo at 100 mg/kg [15] [%] | inhibition in vivo at 100 mg/kg [16] [%] | inhibition in vivo at 100 mg/kg [17] [%]
COc1ccc(CCc2n[nH]c(=S)n2N)cc1 | 37.5 | 56.6 | 9.5 | 56.1 | Non-toxic | 105.9 | Non-toxic | 33.9 | – | – | – | – | – | – | – | – | –
COc1ccc(Cc2n[nH]c(=S)n2N)cc1 | 33.3 | 30.2 | 23.4 | 46.7 | Non-toxic | 93 | Non-toxic | 32.2 | – | – | – | – | – | – | – | – | –
CC(=O)Oc1ccccc1C(=O)O [ASPIRIN] | – | – | – | 54.4 | – | 118.2 | – | – | – | – | – | – | – | – | – | – | –
COc1ccc(Cc2nnc3n2N=C(c2ccccc2)CS3)cc1 | – | 39.5 | 14.3 | 46.4 | – | 112.3 | Non-toxic | – | – | – | – | – | – | – | – | – | –
COc1cc(CCc2n[nH]c(=S)n2N)cc(OC)c1OC | 41.7 | 52.4 | 23.1 | 54.2 | – | 104.3 | Non-toxic | – | 39.3 | 20.4 | – | – | – | – | – | – | –
COc1ccc(CCc2nnc3n2N=C(c2ccc(Cl)cc2)CS3)cc1 | 50 | 71.5 | 20.2 | 62.4 | – | 108.4 | Non-toxic | – | – | 20.4 | 29.4 | – | – | – | – | – | –
COc1cc(Cc2n[nH]c(=S)n2N)cc(OC)c1OC | 21.2 | 85.8 | 21.6 | 61 | – | 96.2 | Non-toxic | – | – | 49.2 | – | 30 | 32.3 | 24.9 | – | – | –
COc1ccc(CCc2nnc3n2N=C(c2ccccc2)CS3)cc1 | 37.5 | 42.8 | 6.4 | 44.2 | – | 110.8 | Non-toxic | 50 | – | – | – | – | – | – | – | – | –
COc1ccc2c(c1)c(CC(=O)O)c(C)n2C(=O)c1ccc(Cl)cc1 [INDOMETHACIN] | – | – | – | – | – | – | – | – | – | – | 43.1 | – | – | – | 41.9 | – | –
COc1cc(Cc2nnc3n2N=C(c2ccc(F)cc2)CS3)cc(OC)c1OC | 25 | 35 | 22.1 | 52.2 | – | 107.6 | Non-toxic | 24.9 | – | – | 26.8 | – | – | – | – | – | –
COc1cc(CCc2nnc3n2N=C(c2ccc(Cl)cc2)CS3)cc(OC)c1OC | 25 | 50.2 | 28.5 | 54.8 | – | 101.9 | Non-toxic | 39.1 | – | – | 36.9 | – | – | – | 29.3 | 34.3 | –
COc1cc(Cc2nnc3n2N=C(c2ccc(Cl)cc2)CS3)cc(OC)c1OC | 25 | 32.6 | 13.5 | 23.4 | – | 101.1 | Non-toxic | 41 | – | – | – | – | – | – | – | – | –
COc1cc(CCc2nnc3n2N=C(c2ccc(F)cc2)CS3)cc(OC)c1OC | 23 | 43.1 | 35.2 | 56.1 | – | 105.1 | Non-toxic | 46.4 | – | – | – | 21.4 | 34.5 | – | 40.7 | 57.9 | 38.9
COc1ccc(Cc2nnc3n2N=C(c2ccc(F)cc2)CS3)cc1 | 41.7 | 26.3 | 20.5 | 31.5 | – | 95.4 | Non-toxic | 53.6 | – | – | 34.3 | – | – | – | – | – | –
COc1cc(CCc2nnc3n2N=C(c2ccccc2)CS3)cc(OC)c1OC | 29.2 | 17.1 | 32.4 | 27.5 | – | 100.3 | Non-toxic | 46.4 | – | – | 38.5 | – | – | – | 31.7 | – | –
COc1cc(Cc2nnc3n2N=C(c2ccccc2)CS3)cc(OC)c1OC | 33.3 | 53 | 32.4 | 58.4 | Non-toxic | 92.2 | Non-toxic | 32.2 | – | – | 34.9 | – | – | – | 24 | 23.6 | –
COc1ccc(Cc2nnc3n2N=C(c2ccc(Cl)cc2)CS3)cc1 | 38.9 | 33 | 9.9 | 39 | Non-toxic | 97.9 | Non-toxic | 25 | – | – | – | – | – | – | – | – | –
COc1ccc(CCc2nnc3n2N=C(c2ccc(F)cc2)CS3)cc1 | 27.1 | 29.2 | 25 | 37 | – | 103.5 | Non-toxic | 34 | – | – | 33.7 | – | – | – | 26 | – | –

Reference: ChEMBL document CHEMBL1155309, “Synthesis of 3,6-disubstituted 7H-1,2,4-triazolo[3,4-b]-1,3,4-thiadiazines as novel analgesic/anti-inflammatory compounds” (Eur J Med Chem, 2009)
